Measured values as given in ChEMBL document CHEMBL5696444 (Nat Commun, 2017).
The source made the active and inactive calls. The rule behind the calls is not given here.

Assays:
[1] = target: Mitogen-activated protein kinase 1 (Homo sapiens) (UniProt P28482); assay: Inhibition of MAPK1 (unknown origin) at 100 nM in the presence of ATP by Kinome scan method relative to control
[2] = target: Mitogen-activated protein kinase 9 (Homo sapiens) (UniProt P45984); assay: Inhibition of MAPK9 (unknown origin) at 100 nM in the presence of ATP by Kinome scan method relative to control
HCT-116 [3] = assay: Induction of cell cycle arrest in human HCT-116 cells assessed as G2/M phase at 0.1 uM incubated for 6 hrs by flow cytometry analysis (Rvb=25.8%); format: functional
[4] = target: Serine/threonine-protein kinase mTOR (Homo sapiens) (UniProt P42345); assay: Inhibition of FRAP1 (unknown origin) at 1000 nM in the presence of ATP by Kinome scan method relative to control
[5] = target: Dual specificity protein kinase CLK1 (Homo sapiens) (UniProt P49759); assay: Inhibition of CLK (unknown origin) in human MDA-MB-468 cells assessed as SRSF4 phosphorylation level incubated for 3 hrs by immunoblot analysis; format: cell-based
HCT-116 [6] = assay: Induction of apoptosis in human HCT-116 cells assessed as late apoptosis at 1 uM incubated for > 6 hrs by annexin V/PI staining based analysis (Rvb=6.12%); format: functional
HCT-116 [7] = assay: Induction of apoptosis in human HCT-116 cells assessed as late apoptosis at 10 uM incubated for > 6 hrs by annexin V/PI staining based analysis (Rvb=6.12%); format: functional
[8] = target: Focal adhesion kinase 1 (Homo sapiens) (UniProt Q05397); assay: Inhibition of PTK2 (unknown origin) at 100 nM in the presence of ATP by Kinome scan method relative to control
[9] = target: Dual specificity protein kinase CLK3 (Homo sapiens) (UniProt P49761); assay: Inhibition of CLK3 (unknown origin) at 123 nM in the presence of ATP by Kinome scan method relative to control; details: time > 6.0 hrs
HCT-116 [10] = assay: Induction of cell cycle arrest in human HCT-116 cells assessed as sub G0/G1 phase at 5 uM incubated for 24 hrs by flow cytometry analysis (Rvb=2.5%); format: functional
HCT-116 [11] = assay: Induction of cell cycle arrest in human HCT-116 cells assessed as G0/G1 phase at 0.5 uM incubated for 24 hrs by flow cytometry analysis (Rvb=35.7%); format: functional
[12] = target: Glycogen synthase kinase-3 beta (Homo sapiens) (UniProt P49841); assay: Inhibition of GSK3B (unknown origin) at 1000 nM in the presence of ATP by Kinome scan method relative to control
[13] = target: Dual specificity protein kinase CLK1 (Homo sapiens) (UniProt P49759); assay: Inhibition of CLK (unknown origin) in human HCT-116 cells assessed as induction in alternative splicing effect in S6K skipped exon incubated for 6 hrs by RT-PCR analysis; format: cell-based; details: dose 0.2-5 µM
In short: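 Cells exposed to graded T3 concentrations for 6 h (chosen to avoid cytotoxicity), with a DMSO vehicle control. Total RNA was reverse-transcribed with oligo-dT primers. Targeted splice or conjoined-gene products were quantified by real-time qPCR or by targeted next-generation sequencing. Conjoined-gene isoform expression was normalized to a sequenced housekeeping gene.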

[14] = target: Serine/threonine-protein kinase PLK1 (Homo sapiens) (UniProt P53350); assay: Inhibition of PLK1 (unknown origin) at 100 nM in the presence of ATP by Kinome scan method relative to control
[15] = target: Proto-oncogene tyrosine-protein kinase receptor Ret (Homo sapiens) (UniProt P07949); assay: Inhibition of RET (unknown origin) at 1000 nM in the presence of ATP by Kinome scan method relative to control
[16] = target: Cyclin-dependent kinase 1/cyclin B1 (Homo sapiens) (UniProt P06493+P14635); assay: Inhibition of CDK1/cyclin B (unknown origin) at 100 nM in the presence of ATP by Kinome scan method relative to control; format: protein-complex assay
[17] = target: Angiopoietin-1 receptor (Homo sapiens) (UniProt Q02763); assay: Inhibition of TEK (unknown origin) at 1000 nM in the presence of ATP by Kinome scan method relative to control
HCT-116 [18] = assay: Induction of apoptosis in human HCT-116 cells assessed as late apoptosis at 5 uM incubated for > 6 hrs by annexin V/PI staining based analysis (Rvb=6.12%); format: functional
[19] = target: CDK7/Cyclin H/MNAT1 (Homo sapiens) (UniProt P51946+P50613+P51948); assay: Inhibition of CDK7/cyclin H/MNAT1 (unknown origin) at 100 nM in the presence of ATP by Kinome scan method relative to control; format: protein-complex assay
[20] = target: Casein kinase I isoform delta (Homo sapiens) (UniProt P48730); assay: Inhibition of CSNK1D (unknown origin) at 100 nM in the presence of ATP by Kinome scan method relative to control
[21] = target: Inhibitor of nuclear factor kappa-B kinase subunit beta (Homo sapiens) (UniProt O14920); assay: Inhibition of IKBKB (unknown origin) at 1000 nM in the presence of ATP by Kinome scan method relative to control
HCT-116 [22] = assay: Cytotoxicity against human HCT-116 cells assessed as inhibition of cell viability incubated for > 24 hrs; format: functional
[23] = target: Hepatocyte growth factor receptor (Homo sapiens) (UniProt P08581); assay: Inhibition of MET (unknown origin) at 1000 nM in the presence of ATP by Kinome scan method relative to control
HCT-116 [24] = assay: Induction of cell cycle arrest in human HCT-116 cells assessed as sub G0/G1 phase at 0.5 uM incubated for 24 hrs by flow cytometry analysis (Rvb=2.5%); format: functional
[25] = target: Cyclin-dependent kinase 5/CDK5 activator 1 (Homo sapiens) (UniProt Q00535+Q15078); assay: Inhibition of CDK5/p35 (unknown origin) at 100 nM in the presence of ATP by Kinome scan method relative to control; format: protein-complex assay
[26] = target: Ephrin type-A receptor 5 (Homo sapiens) (UniProt P54756); assay: Inhibition of EPHA5 (unknown origin) at 100 nM in the presence of ATP by Kinome scan method relative to control
HCT-116 [27] = assay: Induction of cell cycle arrest in human HCT-116 cells assessed as G2/M phase at 0.1 uM incubated for 24 hrs by flow cytometry analysis (Rvb=17.9%); format: functional
HCT-116 [28] = assay: Induction of cell cycle arrest in human HCT-116 cells assessed as G0/G1 phase at 1 uM incubated for 24 hrs by flow cytometry analysis (Rvb=35.7%); format: functional
HCT-116 [29] = assay: Induction of cell cycle arrest in human HCT-116 cells assessed as S phase at 1 uM incubated for 24 hrs by flow cytometry analysis (Rvb=46.4%); format: functional
[30] = target: Serine/threonine-protein kinase Nek2 (Homo sapiens) (UniProt P51955); assay: Inhibition of NEK2 (unknown origin) at 1000 nM in the presence of ATP by Kinome scan method relative to control
[31] = target: Inhibitor of nuclear factor kappa-B kinase subunit beta (Homo sapiens) (UniProt O14920); assay: Inhibition of IKBKB (unknown origin) at 100 nM in the presence of ATP by Kinome scan method relative to control
[32] = target: RAC-alpha serine/threonine-protein kinase (Homo sapiens) (UniProt P31749); assay: Inhibition of AKT1 (unknown origin) at 100 nM in the presence of ATP by Kinome scan method relative to control

Sequence of Inhibitor of nuclear factor kappa-B kinase subunit beta (Homo sapiens) (O14920 whole entry): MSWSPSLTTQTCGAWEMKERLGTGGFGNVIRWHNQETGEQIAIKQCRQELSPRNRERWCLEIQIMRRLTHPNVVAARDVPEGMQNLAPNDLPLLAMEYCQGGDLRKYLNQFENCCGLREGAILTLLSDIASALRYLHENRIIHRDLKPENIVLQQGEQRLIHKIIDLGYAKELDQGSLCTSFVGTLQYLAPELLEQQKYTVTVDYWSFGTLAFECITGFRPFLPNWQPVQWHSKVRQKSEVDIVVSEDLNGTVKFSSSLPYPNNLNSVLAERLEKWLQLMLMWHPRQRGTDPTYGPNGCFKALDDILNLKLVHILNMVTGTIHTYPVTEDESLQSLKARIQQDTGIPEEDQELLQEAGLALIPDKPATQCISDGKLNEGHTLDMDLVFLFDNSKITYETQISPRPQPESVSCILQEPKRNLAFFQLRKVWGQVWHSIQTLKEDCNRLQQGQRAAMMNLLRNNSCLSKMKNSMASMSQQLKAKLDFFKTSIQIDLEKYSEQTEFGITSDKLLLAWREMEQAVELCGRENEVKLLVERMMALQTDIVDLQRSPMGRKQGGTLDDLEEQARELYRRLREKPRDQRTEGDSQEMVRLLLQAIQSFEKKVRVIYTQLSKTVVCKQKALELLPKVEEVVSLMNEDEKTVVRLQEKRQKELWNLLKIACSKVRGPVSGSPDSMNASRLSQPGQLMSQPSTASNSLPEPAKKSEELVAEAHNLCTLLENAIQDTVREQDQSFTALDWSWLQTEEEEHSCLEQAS
Sequence of Dual specificity protein kinase CLK1 (Homo sapiens) (P49759 whole entry, looked up, canonical isoform): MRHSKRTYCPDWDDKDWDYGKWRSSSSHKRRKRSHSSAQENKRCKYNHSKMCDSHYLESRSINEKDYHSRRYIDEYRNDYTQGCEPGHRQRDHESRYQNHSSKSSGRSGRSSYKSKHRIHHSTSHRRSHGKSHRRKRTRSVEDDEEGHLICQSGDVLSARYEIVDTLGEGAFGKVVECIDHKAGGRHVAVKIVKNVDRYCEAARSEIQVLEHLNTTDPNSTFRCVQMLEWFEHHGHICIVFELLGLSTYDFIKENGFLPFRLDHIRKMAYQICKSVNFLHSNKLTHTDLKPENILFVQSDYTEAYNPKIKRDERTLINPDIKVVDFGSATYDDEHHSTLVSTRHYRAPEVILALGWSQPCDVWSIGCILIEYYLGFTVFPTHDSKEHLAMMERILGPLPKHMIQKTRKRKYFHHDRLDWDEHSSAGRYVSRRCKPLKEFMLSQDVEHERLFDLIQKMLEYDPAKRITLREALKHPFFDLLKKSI
Sequence of Mitogen-activated protein kinase 1 (Homo sapiens) (P28482 whole entry): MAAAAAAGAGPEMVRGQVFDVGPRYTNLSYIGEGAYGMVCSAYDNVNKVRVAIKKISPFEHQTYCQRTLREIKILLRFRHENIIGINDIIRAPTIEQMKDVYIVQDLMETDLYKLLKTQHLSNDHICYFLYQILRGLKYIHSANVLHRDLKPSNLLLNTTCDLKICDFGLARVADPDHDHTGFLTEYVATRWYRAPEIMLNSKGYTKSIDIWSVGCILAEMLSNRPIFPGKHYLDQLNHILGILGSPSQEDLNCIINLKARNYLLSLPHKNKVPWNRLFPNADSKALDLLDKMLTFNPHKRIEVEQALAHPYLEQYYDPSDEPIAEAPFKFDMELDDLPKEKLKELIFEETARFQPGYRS
Sequence of Mitogen-activated protein kinase 9 (Homo sapiens) (P45984 whole entry, looked up): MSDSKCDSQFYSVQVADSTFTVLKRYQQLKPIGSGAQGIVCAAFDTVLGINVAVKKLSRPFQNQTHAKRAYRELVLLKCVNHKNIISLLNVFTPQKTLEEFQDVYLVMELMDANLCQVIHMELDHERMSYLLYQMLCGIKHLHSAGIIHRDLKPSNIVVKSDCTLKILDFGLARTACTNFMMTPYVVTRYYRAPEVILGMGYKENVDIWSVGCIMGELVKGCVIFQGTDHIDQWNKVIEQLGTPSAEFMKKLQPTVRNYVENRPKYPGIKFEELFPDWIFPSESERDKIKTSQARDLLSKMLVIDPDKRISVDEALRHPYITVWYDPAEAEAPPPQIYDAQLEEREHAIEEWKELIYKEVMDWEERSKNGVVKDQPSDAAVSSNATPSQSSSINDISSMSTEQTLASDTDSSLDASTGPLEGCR
Sequence of Casein kinase I isoform delta (Homo sapiens) (P48730 whole entry, looked up, canonical isoform): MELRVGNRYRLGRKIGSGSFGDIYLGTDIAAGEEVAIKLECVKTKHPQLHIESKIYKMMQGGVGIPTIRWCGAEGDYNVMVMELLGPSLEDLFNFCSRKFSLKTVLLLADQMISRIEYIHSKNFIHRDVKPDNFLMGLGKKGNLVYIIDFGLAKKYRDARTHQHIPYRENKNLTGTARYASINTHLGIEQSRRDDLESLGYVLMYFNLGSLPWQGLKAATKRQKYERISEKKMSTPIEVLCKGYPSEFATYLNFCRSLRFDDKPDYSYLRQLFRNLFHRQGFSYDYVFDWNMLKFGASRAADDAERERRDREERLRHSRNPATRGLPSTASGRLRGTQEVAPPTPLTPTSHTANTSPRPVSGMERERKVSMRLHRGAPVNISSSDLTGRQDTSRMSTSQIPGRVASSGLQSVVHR
Sequence of Serine/threonine-protein kinase PLK1 (Homo sapiens) (P53350 whole entry): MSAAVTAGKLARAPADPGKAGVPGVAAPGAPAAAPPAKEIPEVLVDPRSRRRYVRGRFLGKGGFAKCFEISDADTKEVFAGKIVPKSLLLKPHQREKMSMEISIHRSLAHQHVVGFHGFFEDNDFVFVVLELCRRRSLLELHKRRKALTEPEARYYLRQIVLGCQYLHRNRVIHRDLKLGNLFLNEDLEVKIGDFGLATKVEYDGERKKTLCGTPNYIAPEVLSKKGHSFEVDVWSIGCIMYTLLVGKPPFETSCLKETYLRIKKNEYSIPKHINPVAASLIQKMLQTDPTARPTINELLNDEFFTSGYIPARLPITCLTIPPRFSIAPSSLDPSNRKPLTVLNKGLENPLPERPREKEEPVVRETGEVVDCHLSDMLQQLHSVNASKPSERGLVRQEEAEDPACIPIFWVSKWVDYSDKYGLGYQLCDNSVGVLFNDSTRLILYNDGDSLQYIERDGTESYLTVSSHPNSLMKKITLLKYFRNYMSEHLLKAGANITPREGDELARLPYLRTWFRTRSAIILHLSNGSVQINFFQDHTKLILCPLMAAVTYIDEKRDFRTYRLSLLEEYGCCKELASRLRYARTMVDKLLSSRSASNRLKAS
Sequence of Dual specificity protein kinase CLK3 (Homo sapiens) (P49761 whole entry, looked up): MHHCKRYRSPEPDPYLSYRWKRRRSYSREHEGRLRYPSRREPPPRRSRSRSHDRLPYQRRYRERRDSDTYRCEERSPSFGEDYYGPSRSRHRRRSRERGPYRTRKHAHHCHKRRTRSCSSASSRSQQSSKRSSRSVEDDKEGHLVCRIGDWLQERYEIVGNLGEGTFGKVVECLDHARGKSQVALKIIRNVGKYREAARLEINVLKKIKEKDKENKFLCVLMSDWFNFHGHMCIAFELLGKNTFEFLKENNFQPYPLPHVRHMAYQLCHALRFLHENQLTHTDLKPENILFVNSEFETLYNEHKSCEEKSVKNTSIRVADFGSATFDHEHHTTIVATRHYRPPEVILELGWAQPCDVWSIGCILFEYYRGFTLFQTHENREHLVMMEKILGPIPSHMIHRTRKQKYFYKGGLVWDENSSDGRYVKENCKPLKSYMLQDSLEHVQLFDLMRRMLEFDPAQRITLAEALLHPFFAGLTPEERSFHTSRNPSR
Sequence of Serine/threonine-protein kinase Nek2 (Homo sapiens) (P51955 whole entry): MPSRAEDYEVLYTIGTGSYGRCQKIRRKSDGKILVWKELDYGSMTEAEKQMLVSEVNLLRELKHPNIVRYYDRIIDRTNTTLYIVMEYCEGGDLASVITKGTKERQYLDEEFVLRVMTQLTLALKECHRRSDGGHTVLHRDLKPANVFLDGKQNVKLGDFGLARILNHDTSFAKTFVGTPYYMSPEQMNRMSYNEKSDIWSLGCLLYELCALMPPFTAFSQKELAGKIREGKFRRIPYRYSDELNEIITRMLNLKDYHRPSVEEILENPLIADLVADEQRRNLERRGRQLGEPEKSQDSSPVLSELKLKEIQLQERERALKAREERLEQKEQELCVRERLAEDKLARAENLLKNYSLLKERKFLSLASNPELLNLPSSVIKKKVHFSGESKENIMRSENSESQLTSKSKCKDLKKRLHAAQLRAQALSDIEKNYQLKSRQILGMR
Sequence of Ephrin type-A receptor 5 (Homo sapiens) (P54756 whole entry): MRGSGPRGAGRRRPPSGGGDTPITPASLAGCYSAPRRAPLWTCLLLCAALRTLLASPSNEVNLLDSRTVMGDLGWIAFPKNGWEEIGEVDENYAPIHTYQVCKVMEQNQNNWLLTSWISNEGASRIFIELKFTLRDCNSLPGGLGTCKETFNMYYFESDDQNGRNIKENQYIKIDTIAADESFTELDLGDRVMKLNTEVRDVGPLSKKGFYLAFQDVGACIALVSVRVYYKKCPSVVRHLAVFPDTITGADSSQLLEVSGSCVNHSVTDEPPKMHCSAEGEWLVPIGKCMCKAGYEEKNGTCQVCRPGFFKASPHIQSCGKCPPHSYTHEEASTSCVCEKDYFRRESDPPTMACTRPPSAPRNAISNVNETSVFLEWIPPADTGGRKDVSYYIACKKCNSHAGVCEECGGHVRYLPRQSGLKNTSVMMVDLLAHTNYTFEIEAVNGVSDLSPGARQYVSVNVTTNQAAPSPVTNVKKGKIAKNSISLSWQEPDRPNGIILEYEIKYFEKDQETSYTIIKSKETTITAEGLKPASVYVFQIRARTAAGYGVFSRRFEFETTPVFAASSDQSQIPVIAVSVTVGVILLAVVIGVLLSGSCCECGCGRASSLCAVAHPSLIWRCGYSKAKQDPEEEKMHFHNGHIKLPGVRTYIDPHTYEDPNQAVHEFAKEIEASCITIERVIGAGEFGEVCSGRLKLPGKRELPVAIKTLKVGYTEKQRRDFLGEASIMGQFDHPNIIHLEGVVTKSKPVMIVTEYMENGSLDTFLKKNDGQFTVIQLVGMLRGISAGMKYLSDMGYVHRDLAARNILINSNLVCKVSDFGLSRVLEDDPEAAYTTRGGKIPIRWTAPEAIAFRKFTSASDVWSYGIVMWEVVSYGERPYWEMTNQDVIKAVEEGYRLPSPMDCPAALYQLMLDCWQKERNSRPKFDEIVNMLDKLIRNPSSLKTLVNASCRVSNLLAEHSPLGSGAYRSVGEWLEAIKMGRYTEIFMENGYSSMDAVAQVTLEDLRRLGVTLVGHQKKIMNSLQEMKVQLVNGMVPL

inhibition [1]: 3%
inhibition [2]: 3%
inhibition [4]: -9%
inhibition [5]: Active
inhibition [8]: -9%
inhibition [9]: 38%
inhibition [12]: -3%
inhibition [13]: Dose-Dependent Effect
inhibition [14]: 8%
inhibition [15]: -2%
inhibition [16]: 8%
inhibition [17]: 0%
inhibition [19]: 1%
inhibition [20]: -3%
inhibition [21]: -5%
inhibition [23]: -7%
inhibition [25]: 2%
inhibition [26]: -6%
inhibition [30]: 24%
inhibition [31]: -6%
inhibition [32]: -8%
Structure (SMILES): CN1CCN(C(=O)C(C)(C)c2ccc(C(=O)Nc3cn4cc(-c5ccncc5)ccc4n3)cc2)CC1 [T3-CLK]
Activity (HCT-116 [3]): 30.5%
Activity (HCT-116 [6]): 7.46%
Activity (HCT-116 [7]): 8.13%
Activity (HCT-116 [10]): 20.9%
Activity (HCT-116 [11]): 11.4%
Activity (HCT-116 [18]): 8.23%
GI (HCT-116 [22]): 0.133 µM
Activity (HCT-116 [24]): 13.1%
Activity (HCT-116 [27]): 20.7%
Activity (HCT-116 [28]): 7.3%
Activity (HCT-116 [29]): 46.7%
